Results reported in ChEMBL document CHEMBL3739314, “Discovery of Nanomolar Dengue and West Nile Virus Protease Inhibitors Containing a 4-Benzyloxyphenylglycine Residue” (J Med Chem, 2015).
Active and inactive are the calls of the source. No cut-off for these calls is given here. Square brackets hold non-standard residues; d marks the D form. Peptide text beside a SMILES is read from it. * marks the point of attachment. dPhg = N[C@@H](C(=O)O)c1ccccc1; Bz = O=C(c1ccccc1)*

Experiments:
[1] = molecular target: Prothrombin (Homo sapiens) (UniProt P00734); assay: Inhibition of thrombin (unknown origin) using Boc-Val-Pro-Arg-AMC as substrate at 25 uM preincubated with protein for 15 mins followed by substrate addition measured for 10 mins by continuous fluorimetric assay relative to control
West Nile virus = assay: Inhibition of West Nile virus NS2B-NS3 protease using 2-Abz-Gly-Leu-Lys-Arg-Gly-Gly-[…]-Tyr-NH2 as substrate at 50 uM preincubated with protein for 15 mins followed by substrate addition measured for 15 mins by FRET assay
Procedure, shortened: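 Linked WNV NS2B-NS3 protease (150 nM) was preincubated 15 min with inhibitor (50 μM final) in 50 mM Tris-HCl pH 9, 10% ethylene glycol, 0.0016% Brij 58. […] Percent inhibition was taken from the slope relative to the no-inhibitor control, in triplicate.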

[2] = Inhibition of Dengue virus serotype-2 NS2B-NS3 protease using 2-Abz-Nle-Lys-Arg-Arg-Ser-(3-NO2)-Tyr-NH2 as substrate preincubated with protein for 15 mins followed by substrate addition measured for 15 mins by FRET assay; set-up: species or system dengue virus type 2
Procedure, shortened: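 DENV-2 NS2B-NS3 linked construct at 30 nM (15 nM in some cases), same pH 9 Tris buffer, 15 min preincubation and FRET read-out. Eight inhibitor concentrations spanned 0–1, 0–2, 0–6 or 0–50 μM, with substrate at 50 μM. IC50 was fitted from triplicates.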

dengue virus type 2 [3] = assay: Antiviral activity against Dengue virus serotype-2 infected in African green monkey Vero cells after 7 days by virus yield reduction assay; format: functional, organism-based
[4] = Cytotoxicity against human HuH7 cells infected with Dengue virus serotype-2 assessed as cell viability after 48 hrs by Cell-Titer-Glo luminescent viability assay; format: cell-based, Huh-7
Procedure, shortened: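 Huh-7 cells (10^4/well) were seeded in DMEM + 10% FBS overnight, then infected with WT DENV-2 (MOI 1) in the presence of compound, triplicate per concentration. After 48 h at 37 °C, medium was replaced with fresh DMEM and viability was read by CellTiter-Glo luminescence. CC50 was determined.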

[5] = Retention time of compound by RP-HPLC analysis; format: physicochemical
Trypsin (Homo sapiens) = Trypsin (Homo sapiens) (UniProt P07477+P07478+P35030); assay: Inhibition of trypsin (unknown origin) using Boc-Val-Pro-Arg-AMC as substrate at 25 uM preincubated with protein for 15 mins followed by substrate addition by continuous fluorimetric assay relative to control
[6] = Permeability of compound after 5 hrs by PAMPA; format: ADME; conditions: read-out: permeability
Procedure, shortened: (§1)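 Precoated PAMPA plates were equilibrated 1 h at room temperature. Donor wells received 200 μM compound in PBS, in triplicate, and acceptor wells received PBS. After 5 h at room temperature, donor and acceptor concentrations were quantified by RP-HPLC UV at 254 nm against six-point calibration curves (10–200 μM). Pe and mass retention were calculated by literature formulas.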

[7] = Permeability of compound assessed as compound mass retention after 5 hrs by PAMPA; format: ADME; procedure, shortened: as §1
dengue virus type 2 [8] = assay: Inhibition of Dengue virus serotype-2 NS2B-NS3 protease using 2-Abz-Nle-Lys-Arg-Arg-Ser-(3-NO2)-Tyr-NH2 as substrate at 50 uM preincubated with protein for 15 mins followed by substrate addition measured for 15 mins by FRET assay
[9] = Inhibition of West Nile virus NS2B-NS3 protease using 2-Abz-Gly-Leu-Lys-Arg-Gly-Gly-[…]-Tyr-NH2 as substrate preincubated with protein for 15 mins followed by substrate addition measured for 15 mins by FRET assay
Procedure, shortened: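 WNV NS2B-NS3 linked construct at 75 nM (40 nM in one case) in pH 9 Tris buffer, preincubated 15 min with eight inhibitor concentrations (ranges 0–1 up to 0–50 μM). Substrate was 50 μM, with FRET readout over 15 min. IC50 was fitted from triplicates.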

[10] = Half life in Sprague-Dawley rat liver microsomes incubated for 30 mins by UV-HPLC method; format: ADME
Procedure, shortened: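 Pooled male rat liver microsomes (0.2 mg/mL protein) with NADPH (10 mM) in DPBS were preincubated 15 min at 37 °C. Compound (100 μM) was added and incubated at 37 °C; aliquots were taken at 0, 2, 5, 10, 20 and 30 min. Samples were quenched with equal-volume acetonitrile, chilled and centrifuged, and parent remaining was quantified by RP-HPLC UV against reference peak areas. Testosterone served as positive control.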

SMILES | inhibition [1] | inhibition (West Nile virus) [%] | IC50 [2] [nM] | EC50 (dengue virus type 2 [3]) [µM] | CC50 at 48 h [4] [µM] | Retention_time [5] [min] | inhibition (Trypsin (Homo sapiens)) | Papp at 5 h [6] [×10⁻⁶ cm/s] | permeability [7] [%] | inhibition (dengue virus type 2 [8]) [%] | IC50 [9] [nM] | Ki [9] [nM] | Ki [2] [nM] | half-life [10] [min]
N=C(N)NCCC[C@H](NC(=O)c1cc2ccccc2s1)C(=O)N[C@@H](CCCCN)C(=O)N[C@@H](C(N)=O)c1ccc(OCc2ccccc2)cc1 | < 30% | 97.1 | 451 | 20.4 | > 100 | 3.13 | – | – | – | – | – | – | – | –
CC(C)(C)c1ccc(COc2ccc([C@@H](NC(=O)[C@H](CCCCN)NC(=O)[C@H](CCCNC(=N)N)NC(=O)c3ccc(Cl)s3)C(N)=O)cc2)cc1 | inactive | 91.3 | 130 | 7.12 | > 100 | 3.34 | inactive | 0.33 | 0.44 | – | – | – | – | –
N=C(N)NCCC[C@H](NC(=O)c1ccccc1)C(=O)N[C@@H](CCCCN)C(=O)N[C@H](C(N)=O)c1ccc(OCc2ccccc2)cc1 | – | 88 | 935 | – | – | – | – | – | – | 99.9 | – | – | – | –
N=C(N)NCCC[C@@H](NC(=O)[C@@H](CCCCN)NC(=O)c1ccccc1)C(=O)N[C@H](C(N)=O)c1ccc(OCc2ccccc2)cc1 | – | 64 | – | – | – | – | – | – | – | 23.5 | – | – | – | –
N=C(N)NCCC[C@H](NC(=O)c1cccs1)C(=O)N[C@@H](CCCCN)C(=O)N[C@@H](C(N)=O)c1ccc(OCc2ccc(C(F)(F)F)cc2)cc1 | inactive | 101 | 28 | 7.06 | > 100 | 3.15 | inactive | – | – | – | 117 | 93 | 19 | –
N=C(N)NCCC[C@H](NC(=O)c1ccc(-c2cccs2)s1)C(=O)N[C@@H](CCCCN)C(=O)N[C@@H](C(N)=O)c1ccc(OCc2ccc(Cl)c(Cl)c2)cc1 | inactive | 100 | 215 | 7.6 | 40 | 3.6 | inactive | 0.79 | 2.5 | – | 365 | – | – | –
N=C(N)NCCC[C@H](NC(=O)c1cc2ccsc2s1)C(=O)N[C@@H](CCCCN)C(=O)N[C@@H](C(N)=O)c1ccc(OCc2ccc(C(F)(F)F)cc2)cc1 | inactive | 94.2 | 203 | 10.5 | 48.5 | 3.39 | inactive | – | – | – | – | – | – | –
N=C(N)NCCC[C@H](NC(=O)c1ccccc1)C(=O)N[C@@H](CCCCN)C(=O)N[C@H](C(N)=O)c1ccc(O)cc1 | – | 79.2 | 9700 | – | – | – | – | – | – | 96.6 | – | – | – | –
N=C(N)NCCC[C@H](NC(=O)c1cc2ccccc2s1)C(=O)N[C@@H](CCCCN)C(=O)N[C@@H](C(N)=O)c1ccc(OCc2ccc(C(F)(F)F)cc2)cc1 | inactive | 98.7 | 199 | 7.06 | 56.8 | 3.47 | inactive | – | – | – | 604 | – | – | –
N=C(N)NCCC[C@@H](NC(=O)[C@@H](CCCCN)NC(=O)c1ccccc1)C(=O)N[C@@H](C(N)=O)c1ccc(OCc2ccccc2)cc1 | – | 19.9 | – | – | – | – | – | – | – | 26.8 | – | – | – | –
N=C(N)NCCC[C@H](NC(=O)c1ccccc1)C(=O)N[C@@H](CCCCN)C(=O)N[C@@H](C(N)=O)c1ccccc1 (Bz-Arg-Lys-[dPhg]-NH2) | – | 99 | 3790 | – | – | – | – | – | – | 99.3 | 3780 | – | – | –
N=C(N)NCCC[C@H](NC(=O)c1ccccc1)C(=O)N[C@@H](C(N)=O)c1ccc(OCc2ccccc2)cc1 | – | 27.5 | – | – | – | – | – | – | – | 31 | – | – | – | –
N=C(N)NCCC[C@H](NC(=O)c1cc2sccc2s1)C(=O)N[C@@H](CCCCN)C(=O)N[C@@H](C(N)=O)c1ccc(OCc2c(Cl)cccc2Cl)cc1 | inactive | 99.2 | 158 | 5.33 | 34.3 | 3.28 | inactive | – | – | – | 785 | – | – | –
COc1cccc(COc2ccc([C@@H](NC(=O)[C@H](CCCCN)NC(=O)[C@H](CCCNC(=N)N)NC(=O)c3cccs3)C(N)=O)cc2)c1 | inactive | 99.3 | 68 | 54.6 | > 100 | 2.71 | inactive | – | – | – | 231 | – | – | 93
N=C(N)NCCC[C@@H](NC(=O)c1ccccc1)C(=O)N[C@H](CCCCN)C(=O)N[C@H](C(N)=O)c1ccc(OCc2ccccc2)cc1 | – | 71.3 | – | – | – | – | – | – | – | 29.4 | – | – | – | –
NCCCC[C@H](NC(=O)c1ccccc1)C(=O)N[C@@H](C(N)=O)c1ccc(OCc2ccccc2)cc1 | – | 11.4 | – | – | – | – | – | – | – | 16.4 | – | – | – | –
N=C(N)NCCC[C@H](NC(=O)c1ccccc1)C(=O)N[C@@H](CCCCN)C(=O)N[C@@H](C(N)=O)c1ccc(O)cc1 | – | 75.1 | 2030 | – | – | – | – | – | – | 98 | – | – | – | –
COc1cccc(COc2ccc([C@@H](NC(=O)[C@H](CCCCN)NC(=O)[C@H](CCCNC(=N)N)NC(=O)c3nccs3)C(N)=O)cc2)c1 | inactive | 100 | 47 | – | – | – | inactive | – | – | – | 273 | – | – | –
N=C(N)NCCC[C@H](NC(=O)[C@H](CCCCN)NC(=O)c1ccccc1)C(=O)N[C@@H](C(N)=O)c1ccc(OCc2ccccc2)cc1 | – | 91.7 | – | – | – | – | – | – | – | 77 | – | – | – | –
N=C(N)NCCC[C@H](NC(=O)c1cccs1)C(=O)N[C@@H](CCCCN)C(=O)N[C@@H](C(N)=O)c1ccc(OCC(=O)c2ccc(Br)cc2)cc1 | inactive | 99.4 | 148 | – | – | – | 59% | – | – | – | 487 | – | – | –
